Consider eight compounds from ChEMBL document CHEMBL4411261, “Down-Regulation of the Androgen Receptor by G-Quadruplex Ligands Sensitizes Castration-Resistant Prostate Cancer Cells to Enzalutamide” (J Med Chem, 2018).

SMILES strings stand for the structures. Activity calls are given as the source filed them. The rule behind the calls is not given here.

Assay [1] relates to PNT1A. Nature of the assay: Cytotoxicity against human PNT1A cells assessed as reduction in cell viability after 48 hrs by MTS assay. Type of assay: cell-based. Put shortly:
(§1)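 Cells kept in RPMI-1640 with 10% fetal calf serum, 37 °C, 5% CO2. Seeded, after 24 h treated with 0.0001, 0.001, 0.01, 0.1, 1 and 10 μM compound (DMSO stocks freshly diluted in medium) for 48 h. MTS added 4 h, absorbance 490 nm; IC50 from curves of % viability inhibition versus DMSO-treated cells against log concentration.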

Assay [2] is described as follows: Stabilization of 5'-FAM/3'-TAMRA labelled CTATAGCGCGCTATAG dsDNA (unknown origin) assessed as change in melting temperature t1/2 at 1 uM after 16 hrs in presence of 100 mM K+ by FRET assay. The method, boiled down:
(§2)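 FRET melting: FAM/TAMRA dual-labelled oligos (0.25 μM) folded in 10 mM lithium cacodylate pH 7.4 with 100 mM KCl (95 °C 5 min, cooled 4 h); ligand added at 1 μM final, 16 h room temperature. FAM emission followed 30−95 °C at 1 °C/min; curves normalized 0 to 1, T1/2 at 0.5 fraction.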

In assay [3] the test system is Quadruplex DNA. Nature of the assay: Stabilization of 5'-FAM/3'-TAMRA labelled AR1 G-quadruplex oligonucleotide (unknown origin) assessed as change in melting temperature t1/2 at 1 uM after 16 hrs in presence of 100 mM K+ by FRET assay. The format is nucleic-acid assay. Put shortly:
as §2

Assay [4] has as its system Quadruplex DNA. Nature of the assay: Stabilization of 5'-FAM/3'-TAMRA labelled AR3 G-quadruplex oligonucleotide (unknown origin) assessed as change in melting temperature t1/2 at 1 uM after 16 hrs in presence of 100 mM K+ by FRET assay. The format is nucleic-acid assay. Put shortly: as §2
Assay [5] deals with PC-3. Nature of the assay: Cytotoxicity against human PC3 cells assessed as reduction in cell viability after 48 hrs by MTS assay. Type of assay: functional, cell-based. Particulars: PC-3, 48 h. The method, boiled down: as §1
A general note: Tetrazolium dyes change colour on reduction, which living cells bring about.

Assay [6] has as its system CWR22R. The assay is described as follows: Cytotoxicity against human 22Rv1 cells expressing full length androgen receptor H875Y point mutant assessed as reduction in cell viability after 48 hrs by MTS assay. Type of assay: functional, cell-based. The following applies: 22Rv1, 48 h. The method, boiled down: as §1
The test system of assay [7] is LNCaP. Nature of the assay: Cytotoxicity against human LNCAP cells expressing androgen receptor T877A point mutant assessed as reduction in cell viability after 48 hrs by MTS assay. Type of assay: functional, cell-based. The method, boiled down: as §1
The subject of assay [8] is Quadruplex DNA. Nature of the assay: Binding affinity to 5'-Biotinylated-AR1 G-quadruplex oligonucleotide (unknown origin) by SPR analysis relative to control. Type of assay: nucleic-acid assay. (In SPR one partner is held on a chip, and binding of the other changes the refractive index at the surface.)
Assay [9] deals with DU-145. The assay is described as follows: Cytotoxicity against human DU145 cells assessed as reduction in cell viability after 48 hrs by MTS assay. The format is functional, cell-based. Particulars: DU-145, 48 h. The method, boiled down: as §1
The target in assay [10] is Quadruplex DNA. Nature of the assay: Binding affinity to 5'-Biotinylated-AR1 G-quadruplex oligonucleotide (unknown origin) by SPR analysis. The format is nucleic-acid assay. Put shortly:
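SPR on streptavidin chip; 5′-biotinylated oligo folded by heating 95 °C 5 min in 10 mM lithium cacodylate, 150 mM KCl, then immobilized at 30 nM to about 600 RU; empty reference cell. Compound 0.7−400 nM in HEPES-KCl (pH 7.4, 0.15 M KCl, 3 mM EDTA) at 40 °C, 40 μL/min, 260 s contact, 600 s dissociation; glycine pH 2.0 regeneration; steady-state affinity fit; at least two independent runs.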

Assay [11] relates to Quadruplex DNA. Nature of the assay: Stabilization of AR G-quadruplex oligonucleotide in human 22Rv1 cells assessed as reduction in AR-FL protein level at IC50 after 48 hrs by Western immunoblot assay. The format is cell-based. Background: In western blotting, separated proteins are transferred to a membrane and probed.
For assay [12], the system named is Quadruplex DNA. Nature of the assay: Stabilization of AR G-quadruplex oligonucleotide in human 22Rv1 cells assessed as reduction in AR-VS protein level at IC50 after 48 hrs by Western immunoblot assay. Type of assay: cell-based.
The subject of assay [13] is Quadruplex DNA. The assay is described as follows: Stabilization of AR G-quadruplex oligonucleotide in human LNCAP cells assessed as reduction in PSA protein level by immunoblotting assay. The format is cell-based. The method, boiled down:
(§3)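 Lysate proteins immunoblotted. Vinculin or β-actin used as loading control, peroxidase-linked secondary antibodies, ECL chemiluminescent detection, autoradiography, densitometric scan. Untreated cells received DMSO.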

Assay [14] deals with Quadruplex DNA. The assay is described as follows: Stabilization of AR G-quadruplex oligonucleotide in human 22Rv1 cells assessed as reduction in AR-Vs protein level by immunoblotting assay. The format is cell-based.
Assay [15] deals with Quadruplex DNA. Nature of the assay: Stabilization of AR G-quadruplex oligonucleotide in human 22Rv1 cells assessed as reduction in AR mRNA expression at IC50 by RT-PCR analysis. The format is cell-based. The following applies: TDE = time-dependent effect.
Assay [16] concerns Quadruplex DNA. Nature of the assay: Stabilization of AR G-quadruplex oligonucleotide in human 22Rv1 cells assessed as reduction in basal AR mRNA expression at IC50 after 6 to 72 hrs by RT-PCR analysis. Type of assay: cell-based. The method, boiled down: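 Transcripts quantified by TaqMan real-time PCR with RNaseP as normalizer; relative quantity versus untreated cells by the 2−ΔΔCt method. Panel genes measured with a 92-gene cancer-mechanism TaqMan array.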

Assay [17] relates to Quadruplex DNA. The assay is described as follows: Stabilization of AR G-quadruplex oligonucleotide in human LNCAP cells assessed as reduction in AR-FL protein level by immunoblotting assay. The format is cell-based. Put shortly:
as §3

In assay [18] the test system is Quadruplex DNA. The assay is described as follows: Stabilization of AR G-quadruplex oligonucleotide in human 22Rv1 cells assessed as reduction in AR-FL protein level by immunoblotting assay. The format is cell-based.
The test system of assay [19] is Quadruplex DNA. The assay is described as follows: Stabilization of AR G-quadruplex oligonucleotide in human LNCAP cells assessed as reduction in AR mRNA expression at IC50 by RT-PCR analysis. Type of assay: cell-based. The following applies: TDE = time-dependent effect. The method, boiled down:
(§4)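 Cells grown in RPMI-1640 with 10% fetal calf serum, 37 °C, 5% CO2, treated at an equitoxic concentration. Transcripts quantified by TaqMan real-time RT-PCR, normalized to RNaseP, expressed as relative quantity versus untreated cells (calibrator) by the 2−ΔΔCt method.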

Assay [20] relates to Quadruplex DNA. The assay is described as follows: Stabilization of AR G-quadruplex oligonucleotide in human LNCAP cells assessed as reduction in basal AR mRNA expression at IC50 after 6 to 72 hrs by RT-PCR analysis. Type of assay: cell-based. Put shortly: as §4

For `CN(C)CCN1C(=O)c2ccc3c4c(c(NCC(=O)Nc5ccc(O)c(CO)c5)cc(c24)C1=O)C(=O)N(CCN(C)C)C3=O`, the IC50 was 1440 nM in assay [1]; greater than 10000 nM in assay [5]; 3690 nM in assay [6]; 3040 nM in [7]; greater than 10000 nM in [9]. Further, the ΔTm in [2] is less than 0.1 °C; in assay [3] it was 4.5 °C; in assay [4], 9.3 °C. In assay [8], the RBA amounted to 41%. For the same compound, binding in assay [10] was put at a Kd of 43.9 nM.
As to `CN(C)CCCNc1cc2c3c(ccc4c3c1C(=O)N(CCCN(C)C)C4=O)C(=O)N(CCCN(C)C)C2=O`, the IC50 in assay [1] was determined as 590 nM; in assay [5], 6320 nM; in assay [6], 2430 nM; in assay [7], 3400 nM; in [9], 3880 nM. Besides, the ΔTm in assay [2] amounted to 5.1 °C; in assay [3], 11 °C; in assay [4], 13 °C. The RBA in [8] is 43%. In [10], this compound had a Kd of 41.2 nM.
Turning to `CN(C)CCN1C(=O)c2ccc3c4c(c(C#Cc5ccc(CN(C)C)c(O)c5)cc(c24)C1=O)C(=O)N(CCN(C)C)C3=O`, the IC50 was 130 nM in assay [1]; 340 nM in assay [5]; 970 nM in [6]; 590 nM in assay [7]; 550 nM in assay [9]. In addition, the ΔTm in assay [2] is less than 0.1 °C; in assay [3] it was 5.6 °C; in assay [4], 9 °C. The RBA in assay [8] was found to be 84%. The compound further gave a Kd in assay [10] of 21.4 nM.
For the compound `CN(C)CCCN1C(=O)c2ccc3c4c(c5[nH]c(=O)c(=O)[nH]c5c(c24)C1=O)C(=O)N(CCCN(C)C)C3=O`, the 50% inhibitory concentration (IC50) in [1] is 1370 nM; in assay [5], greater than 10000 nM; in assay [6], greater than 10000 nM; in assay [7], 10300 nM; in assay [9], greater than 10000 nM. The ΔTm is less than 0.1 °C in assay [2], 3.6 °C in [3] and 6 °C in assay [4]. The RBA in assay [8] turned out to be 47%. For the same compound, binding in assay [10] was put at a Kd of 38.3 nM.
Turning to `CN(C)CCN1C(=O)c2ccc3c4c(c(NCCc5ccc(O)c(CN(C)C)c5)cc(c24)C1=O)C(=O)N(CCN(C)C)C3=O`, the IC50 came out at 350 nM in assay [1]; 320 nM in assay [5]; 100 nM in assay [6]; 390 nM in assay [7]; 300 nM in assay [9]. Also, the result in assay [11] and in [12] was Active. Further, the figures for the thermal shift (ΔTm) in assay [2], in [3] and in [4] were less than 0.1 °C, 7.2 °C and 10 °C, respectively. In assay [8], the RBA was determined as 52%. Binding in assay [10] was put at a Kd of 34.2 nM.
For the compound `CN1CCN(c2cc3c4c(c(NCCO)cc5c4c2C(=O)N(CCO)C5=O)C(=O)N(CCO)C3=O)CC1`, the IC50 was 7070 nM in [1]; greater than 10000 nM in assay [5]; 7670 nM in [6]; greater than 10000 nM in [7]; greater than 10000 nM in [9]. Further, the result in assay [13], in assay [14], in assay [16], in [17], in [18] and in assay [20] was inactive. For the same compound, the ΔTm was less than 0.1 °C in assay [2], 0.1 °C in assay [3] and 0.4 °C in assay [4]. The Activity entry in assay [15] and in [19] was “Tde” in each case.
Consider `CN(C)CCCN1C(=O)c2ccc3c4c(c(NCCCCNc5cc6c7c(ccc8c7c5C(=O)N(CCCN(C)C)C8=O)C(=O)N(CCCN(C)C)C6=O)cc(c24)C1=O)C(=O)N(CCCN(C)C)C3=O`, for which the IC50 in assay [1] is 2480 nM; in assay [5], 10100 nM; in assay [6], greater than 10000 nM; in assay [7], 1930 nM; in assay [9], 3390 nM. Also, the ΔTm in [2] stood at 1.9 °C; in assay [3], 11.3 °C; in assay [4] it was 19.7 °C. In [8], the RBA came out at 19%. Also, the affinity in assay [10], expressed as Kd, was 92.5 nM.
Turning to `CN(C)CCCN1C(=O)c2ccc3c4c(c(NCCCCCCCNc5cc6c7c(ccc8c7c5C(=O)N(CCCN(C)C)C8=O)C(=O)N(CCCN(C)C)C6=O)cc(c24)C1=O)C(=O)N(CCCN(C)C)C3=O`, the IC50 in assay [1] was 1890 nM; in assay [5], greater than 10000 nM; in assay [6], 3450 nM; in assay [7], 6560 nM; in assay [9] it was 2190 nM. Further, the values for the ΔTm in assay [2], in assay [3] and in assay [4] were 1 °C, 8.3 °C and 17 °C, respectively. Moreover, in assay [8], the RBA was 10%. Further, in [10], binding was put at a Kd of 182 nM.

As a reminder, the IC50 is the concentration that inhibits the measured activity by half. As a reminder, the ΔTm is the change in melting temperature against a reference sample. One may read the Kd as the free concentration of one partner at which half of the binding sites on the other are occupied at equilibrium, for simple one-to-one binding. A low value points to higher affinity.
